By Kd is commonly meant the free concentration of one partner at which half of the binding sites on the other are occupied at equilibrium, for simple one-to-one binding. A lower Kd goes with a tighter complex.

Each structure is given as a SMILES string. Where a SMILES comes first, the peptide text is derived from it. [ ]: non-standard residue; d: D form. The star is where a group is joined. pT = C[C@@H](OP(=O)(O)O)[C@H](N)C(=O)O; Fmoc = O=C(OCC1c2ccccc2-c2ccccc21)*; Hydrocinnamoyl = O=C(CCc1ccccc1)*; ΔPro = O=C(O)[C@@H]1C=CCN1; Thz = O=C(O)[C@@H]1CSCN1; PhAc = O=C(Cc1ccccc1)*

Chain of Peptidyl-prolyl cis-trans isomerase NIMA-interacting 1 (Q13526 whole entry, the tested form may be a part): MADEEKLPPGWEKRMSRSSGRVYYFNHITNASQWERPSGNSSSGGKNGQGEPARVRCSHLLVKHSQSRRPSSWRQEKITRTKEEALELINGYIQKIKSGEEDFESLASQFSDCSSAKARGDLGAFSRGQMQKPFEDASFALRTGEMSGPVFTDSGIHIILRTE

For the experiment, the target named is Peptidyl-prolyl cis-trans isomerase NIMA-interacting 1 (Homo sapiens, UniProt Q13526). In words: Dissociation constant for human peptidyl-prolyl cis-trans isomerase NIMA-interacting 1. In a few lines:
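15N-labeled Pin1 WW domain (His6-tagged, expressed in E. coli BL21(DE3)) in 25 mM deuterated Tris-HCl pH 6.8, 50 mM NaCl, 5 mM DTT, 2.5 mM EDTA, 10% D2O; 600 MHz 1H-15N HSQC at 293 K. 50 μM protein titrated with ligand 0.025–1 mM final; chemical shift perturbations fitted to a single-site equation for KD.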
In the case of `C[C@@H](OP(=O)(O)O)[C@H](NC(=O)CCCc1ccccc1)C(=O)N1CC=C[C@H]1C(N)=O`, binding was characterised by a dissociation constant (Kd) of 28 µM. In other words, the double-digit micromolar range.
With `NC(=O)[C@@H]1CCCN1C(=O)CCNS(=O)(=O)C(F)(F)F`, the Kd is greater than 2000 µM.
Regarding `NC(=O)[C@@H]1CCCN1C(=O)CCP(=O)(O)O`, the Kd is greater than 2000 µM.
In turn, `NC(=O)[C@@H]1CCCN1C(=O)CC/N=c1\c(O)c(O)c1=O` had a dissociation constant Kd greater than 2000 µM.
With `NC(=O)[C@@H]1CCCN1C(=O)CCC(=O)O`, the Kd is greater than 2000 µM.
`C[C@@H](OP(=O)(O)O)[C@H](NC(=O)CCCCc1ccccc1)C(=O)N1CCC[C@H]1C(N)=O` gave a Kd of 48 µM. That is a double-digit micromolar value.
Turning to `NC(=O)[C@@H]1CCCN1C(=O)CCCC(=O)O`, the Kd is greater than 2000 µM.
As for `C[C@@H](OP(=O)(O)O)[C@H](NC(=O)CCCc1ccccc1)C(=O)N1CCC[C@H]1C(N)=O`, the figure is 30 µM; as for `CC(=O)N[C@H](C(=O)N1CCC[C@@H]1C(N)=O)[C@@H](C)OP(=O)(O)O`, 100 µM; as for `NC(=O)[C@@H]1CCCN1C(=O)[C@H](CCC/N=c1\c(O)c(O)c1=O)NC(=O)OCC1c2ccccc2-c2ccccc21`, 910 µM.
Regarding `NC(=O)[C@@H]1CCCN1C(=O)[C@H](CCCCNc1c(O)c(=O)c1=O)NC(=O)OCC1c2ccccc2-c2ccccc21`, the Kd amounted to 540 µM.
Molecule `C[C@@H](OP(=O)(O)O)[C@H](NC(=O)C(c1ccccc1)c1ccccc1)C(=O)N1CCC[C@H]1C(N)=O` showed a Kd of 38 µM.
As for `CC(=O)N[C@H](C(=O)N1C[C@@H](F)C[C@H]1C(N)=O)[C@@H](C)OP(=O)(O)O`, the figure is 420 µM.
The molecule `C[C@@H](OP(=O)(O)O)[C@H](NC(=O)CCC(C)(c1ccc(O)cc1)c1ccc(O)cc1)C(=O)N1CC=C[C@H]1C(N)=O` had a Kd of 5 µM.
On to `CC(=O)N[C@@H](CCC(=O)O)C(=O)N1CCC[C@H]1C(N)=O` (Ac-Glu-Pro-NH2), for which the Kd is greater than 2000 µM.
For `CC(=O)N[C@H](C(=O)N1CSC[C@H]1C(N)=O)[C@@H](C)OP(=O)(O)O` (Ac-[pT]-[Thz]-NH2), the Kd was 400 µM.
On to `CC(=O)N[C@H](C(=O)N1CC=C[C@H]1C(N)=O)[C@@H](C)OP(=O)(O)O` (Ac-[pT]-[ΔPro]-NH2), for which binding was put at a Kd of 18 µM.
As for `C[C@@H](OP(=O)(O)O)[C@H](NC(=O)OCC1c2ccccc2-c2ccccc21)C(=O)N1CCC[C@H]1C(N)=O` (Fmoc-[pT]-Pro-NH2), the figure is 15 µM; as for `C[C@@H](OP(=O)(O)O)[C@H](NC(=O)OCC1c2ccccc2-c2ccccc21)C(=O)N1CC=C[C@H]1C(N)=O` (Fmoc-[pT]-[ΔPro]-NH2), 66 µM; as for `C[C@@H](OP(=O)(O)O)[C@H](NC(=O)CCc1ccccc1)C(=O)N1CCC[C@H]1C(N)=O` (Hydrocinnamoyl-[pT]-Pro-NH2), 32 µM.
In the case of `C[C@@H](OP(=O)(O)O)[C@H](NC(=O)Cc1ccccc1)C(=O)N1CCC[C@H]1C(N)=O` (PhAc-[pT]-Pro-NH2), the affinity, expressed as Kd, was 35 µM. This Kd and that of the molecule before are within 1.5-fold of each other.
For the molecule `CC(=O)N[C@H](C(=O)N1CCC1C(N)=O)C(C)OP(=O)(O)O` (single isomer, unassigned), the Kd amounted to 160 µM.
On to `CC(=O)N[C@H](C(=O)N1CC(F)CC1C(N)=O)[C@@H](C)OP(=O)(O)O` (single isomer, unassigned), for which the affinity, expressed as Kd, was 36 µM.
In the case of `CC(=O)N[C@H](C(=O)N1CC(O)CC1C(N)=O)[C@@H](C)OP(=O)(O)O` (single isomer, unassigned), binding was characterised by a dissociation constant (Kd) of 800 µM.
As for `CC(=O)N[C@H](C(=O)N1CCCCC1C(N)=O)C(C)OP(=O)(O)O` (single isomer, unassigned), the figure is 140 µM.

The values are drawn from ChEMBL document CHEMBL1140329, “Control of protein-protein interactions: structure-based discovery of low molecular weight inhibitors of the interactions between Pin1 WW domain and phosphopeptides” (J Med Chem, 2005).
